Converted amounts (≈) assume the structure as drawn. The source made the active and inactive calls. No cut-off for these calls is given here.
How the values were obtained:
[1] = tested on: Klebsiella aerogenes; assay: Inhibition of AcrAB-TolC efflux pump in Enterobacter aerogenes CM-64 assessed as fold decrease in nalidixic acid MIC at 100 uM relative to control
Outline: (§1)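 Nalidixic acid MIC (two-fold serial dilutions, about 10^6 cells/mL Mueller-Hinton broth, 18 h, 37 C) determined with a fixed sub-inhibitory level of compound present during incubation. Activity gain A = nalidixic acid MIC without compound divided by MIC with compound. PAbN at 0.050 mM served as reference inhibitor.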

[2] = tested on: Klebsiella aerogenes; assay: Antibacterial activity against Enterobacter aerogenes ATCC 13048 after 18 hrs by two fold serial dilution method; type: functional; details: ATCC 13048, 18 h
[3] = tested on: Klebsiella aerogenes; assay: Inhibition of AcrAB-TolC efflux pump in Enterobacter aerogenes ATCC 13048 assessed as effect on nalidixic acid MIC at 100 uM relative to control; outline: as §1
[4] = tested on: Klebsiella aerogenes; assay: Antibacterial activity against AcrAB-TolC-over producing Enterobacter aerogenes CM-64 after 18 hrs by two fold serial dilution method; type: functional; details: CM-64, 18 h
[5] = tested on: Klebsiella aerogenes; assay: Inhibition of AcrAB-TolC efflux pump in Enterobacter aerogenes ATCC 13048 assessed as effect on nalidixic acid MIC at 62.5 uM relative to control
[6] = tested on: Klebsiella aerogenes; assay: Inhibition of AcrAB-TolC efflux pump in Enterobacter aerogenes CM-64 assessed as effect on nalidixic acid MIC at 62.5 uM relative to control
[7] = tested on: Klebsiella aerogenes; assay: Inhibition of AcrAB-TolC efflux pump in Enterobacter aerogenes ATCC 13048 assessed as fold decrease in nalidixic acid MIC at 62.5 uM relative to control; outline: as §1
[8] = tested on: Klebsiella aerogenes; assay: Inhibition of AcrAB-TolC efflux pump in Enterobacter aerogenes CM-64 assessed as fold decrease in nalidixic acid MIC at 62.5 uM relative to control; outline: as §1
[9] = tested on: Klebsiella aerogenes; assay: Inhibition of AcrAB-TolC efflux pump in Enterobacter aerogenes CM-64 assessed as fold decrease in nalidixic acid MIC at 333 uM relative to control; outline: as §1

| SMILES | fold change (FC) [1] | MIC [2] | inhibition [3] | MIC [4] | inhibition [5] | inhibition [6] | fold change (FC) [7] | fold change (FC) [8] | fold change (FC) [9] |
| --- | --- | --- | --- | --- | --- | --- | --- | --- | --- |
| COC(=O)CN1C(=O)N(CCCCN2CCN(c3ccccc3)CC2)C(c2ccccc2)(c2ccccc2)C1=O | 4 | > 500 µM | inactive | > 500 µM | – | – | – | – | – |
| O=C(O)CN1C(=O)N(CCCN2CCCN3CCCN=C32)C(c2ccccc2)(c2ccccc2)C1=O | – | 1250 µM (≈ 612 µg/mL) | – | 1250 µM (≈ 612 µg/mL) | inactive | inactive | – | – | – |
| COc1ccccc1N1CCN(CC(O)CN2C(=O)N(CC(=O)O)C(=O)C2(c2ccccc2)c2ccccc2)CC1 (configuration not stated) | – | 125 µM (≈ 69.8 µg/mL) | – | 250 µM (≈ 140 µg/mL) | – | – | 2 | 4 | – |
| COc1ccccc1N1CCN(CCCN2C(=O)N(C)C(=O)C2(c2ccccc2)c2ccccc2)CC1 | – | > 500 µM | inactive | > 500 µM | – | – | – | – | – |
| COC(=O)CN1C(=O)N(CC(O)CN2CCN(c3ccccc3)CC2)C(c2ccccc2)(c2ccccc2)C1=O (configuration not stated) | – | 5000 µM (≈ 2710 µg/mL) | – | 5000 µM (≈ 2710 µg/mL) | – | – | – | – | 4 |
| CC(=O)OC(CN1CCN(c2ccccc2)CC1)CN1C(=O)N(C)C(=O)C1(c1ccccc1)c1ccccc1 (configuration not stated) | – | > 500 µM | inactive | > 500 µM | – | – | – | – | – |
| NCCCCN1C(=O)N(CC(=O)O)C(=O)C1(c1ccccc1)c1ccccc1 | – | 1250 µM (≈ 477 µg/mL) | – | 1250 µM (≈ 477 µg/mL) | inactive | inactive | – | – | – |
| CCOC(=O)N1CCN(CCCCN2C(=O)N(CC(=O)O)C(=O)C2(c2ccccc2)c2ccccc2)CC1 | – | 1250 µM (≈ 653 µg/mL) | – | 1250 µM (≈ 653 µg/mL) | inactive | inactive | – | – | – |
| COC(=O)CN1C(=O)N(CC(CN2CCN(c3ccccc3)CC2)OC(C)=O)C(c2ccccc2)(c2ccccc2)C1=O (configuration not stated) | – | 250 µM (≈ 146 µg/mL) | – | 250 µM (≈ 146 µg/mL) | – | – | – | – | – |
| O=C(O)CN1C(=O)N(CCCCCN2CCCN3CCCN=C23)C(c2ccccc2)(c2ccccc2)C1=O | – | 1250 µM (≈ 647 µg/mL) | – | 1250 µM (≈ 647 µg/mL) | inactive | inactive | – | – | – |
| O=C(O)CN1C(=O)N(CCCCCCN2CCCN3CCCN=C23)C(c2ccccc2)(c2ccccc2)C1=O | – | 1250 µM (≈ 665 µg/mL) | – | 1250 µM (≈ 665 µg/mL) | inactive | inactive | – | – | – |
| NCCCCCCN1C(=O)N(CC(=O)O)C(=O)C1(c1ccccc1)c1ccccc1 | – | 1250 µM (≈ 512 µg/mL) | – | 1250 µM (≈ 512 µg/mL) | inactive | inactive | – | – | – |
| O=C(O)CN1C(=O)N(CCCCN2CCCN3CCCN=C23)C(c2ccccc2)(c2ccccc2)C1=O | – | 1250 µM (≈ 630 µg/mL) | – | 1250 µM (≈ 630 µg/mL) | inactive | inactive | – | – | – |

Further lines, results first:

| fold change (FC) [1] | MIC [2] | inhibition [3] | MIC [4] | inhibition [5] | inhibition [6] | fold change (FC) [7] | fold change (FC) [8] | fold change (FC) [9] | SMILES |
| --- | --- | --- | --- | --- | --- | --- | --- | --- | --- |
| – | 1250 µM (≈ 706 µg/mL) | – | 1250 µM (≈ 706 µg/mL) | inactive | inactive | – | – | – | CCOC(=O)N1CCN(CCCCCCN2C(=O)N(CC(=O)OC)C(=O)C2(c2ccccc2)c2ccccc2)CC1 |
| – | 1250 µM (≈ 671 µg/mL) | – | 1250 µM (≈ 671 µg/mL) | inactive | inactive | – | – | – | CCOC(=O)N1CCN(CCCCN2C(=O)N(CC(=O)OC)C(=O)C2(c2ccccc2)c2ccccc2)CC1 |
| – | 1250 µM (≈ 651 µg/mL) | – | 1250 µM (≈ 651 µg/mL) | inactive | inactive | – | – | – | COC(=O)CN1C(=O)N(CCCCCCCCN2CCNCC2)C(c2ccccc2)(c2ccccc2)C1=O |
| – | 62.5 µM (≈ 34.8 µg/mL) | – | 250 µM (≈ 139 µg/mL) | – | – | 2 | 4 | – | COc1ccccc1N1CCN(CCCCN2C(=O)N(CC(=O)O)C(=O)C2(c2ccccc2)c2ccccc2)CC1 |
| – | 125 µM (≈ 54.9 µg/mL) | – | 125 µM (≈ 54.9 µg/mL) | inactive | inactive | – | – | – | COC(=O)CN1C(=O)N(CC(O)CNC(C)C)C(c2ccccc2)(c2ccccc2)C1=O (configuration not stated) |
| – | > 500 µM | inactive | > 500 µM | – | – | – | – | – | O=C1NC(=O)C(c2ccccc2)(c2ccccc2)N1CCCCN1CCN(c2ccccc2)CC1 |
| – | > 500 µM | inactive | > 500 µM | – | – | – | – | – | CN1C(=O)N(CC(O)CN2CCN(c3ccccc3)CC2)C(c2ccccc2)(c2ccccc2)C1=O (configuration not stated) |
| – | 1250 µM (≈ 688 µg/mL) | – | 1250 µM (≈ 688 µg/mL) | inactive | inactive | – | – | – | CCOC(=O)N1CCN(CCCCCN2C(=O)N(CC(=O)OC)C(=O)C2(c2ccccc2)c2ccccc2)CC1 |
| – | 1250 µM (≈ 741 µg/mL) | – | 1250 µM (≈ 741 µg/mL) | inactive | inactive | – | – | – | CCOC(=O)N1CCN(CCCCCCCCN2C(=O)N(CC(=O)OC)C(=O)C2(c2ccccc2)c2ccccc2)CC1 |
| – | 1250 µM (≈ 459 µg/mL) | – | 1250 µM (≈ 459 µg/mL) | inactive | inactive | – | – | – | NCCCN1C(=O)N(CC(=O)O)C(=O)C1(c1ccccc1)c1ccccc1 |
| – | > 500 µM | inactive | > 500 µM | – | – | – | – | – | COC(=O)CN1C(=O)N(CCCN2CCN(c3ccccc3)CC2)C(c2ccccc2)(c2ccccc2)C1=O |
| 4 | > 500 µM | inactive | > 500 µM | – | – | – | – | – | CN1C(=O)N(CCCCCN2CCN(c3ccccc3)CC2)C(c2ccccc2)(c2ccccc2)C1=O |
